Rows were chosen to be rich in hits. Some 1% of all compounds tested hit in one or more screens of this group.
PvdQ inh: P. aeruginosa PvdQ acylase inhibition; purified PvdQ acylase, fluorescence plate reader; inhibition, % at 10 µM; AID 488965; 0.063% of 340,000 active; in the data active = inhibition above about 30%, passing the limit was not always enough;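 note: 0% = vehicle neutral wells and 100% = reference inhibitor wells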
IMP-1 inh-1: blocks Pseudomonas aeruginosa IMP-1 metallo-beta-lactamase. AID 1556. purified IMP-1, nitrocefin hydrolysis, epi-absorbance fluorescence. 0.45% of 290,000 active. inhibition, % at 5.6 µM;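 active = inhibition above the mean plus 3 SD of all compounds in the same screening run, cut at about 4.5% in these data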;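 note: 0% = IMP-1 with DMSO and 100% = DMSO wells lacking enzyme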
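System: Purified recombinant IMP-1 metallo-beta-lactamase enzyme | Measured by: Fluorescence quenching readout, ex 480/em 530 nm | Replication: Singlicate | Incubation: 15 min preincubation plus 25 min reaction at 25 °C | Evaluation: Percent inhibition from optical density relative to buffer-blank wells | Benchmarks: DMSO with and without IMP-1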
ERp5 block: inhibitors of human ERp5; Q15084; ERp5 insulin aggregation, absorbance 650 nm, 90 min; inhibition, % at 9.99 µM; 0.05% of 350,000 active; AID 651711;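 active = mean replicate inhibition above about 25%, with every replicate also reaching it, limit read from the data, passing the limit was not always enough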
Target sequence (Q15084 whole entry, looked up): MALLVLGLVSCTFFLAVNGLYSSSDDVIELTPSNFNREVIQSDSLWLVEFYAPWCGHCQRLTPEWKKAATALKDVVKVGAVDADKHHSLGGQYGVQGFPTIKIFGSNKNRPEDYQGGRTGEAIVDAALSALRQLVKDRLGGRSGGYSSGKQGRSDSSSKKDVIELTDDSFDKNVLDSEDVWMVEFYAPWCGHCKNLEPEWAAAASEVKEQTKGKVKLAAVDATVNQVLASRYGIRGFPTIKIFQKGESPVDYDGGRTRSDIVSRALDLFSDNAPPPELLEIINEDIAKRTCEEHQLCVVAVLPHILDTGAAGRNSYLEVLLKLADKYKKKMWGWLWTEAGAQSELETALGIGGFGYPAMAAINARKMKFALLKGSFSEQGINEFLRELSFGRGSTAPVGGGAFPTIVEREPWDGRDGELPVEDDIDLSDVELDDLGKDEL
VIM-2 inh: inhibitors of Pseudomonas aeruginosa VIM-2 metallo-beta-lactamase. AID 1527. purified VIM-2, nitrocefin hydrolysis, epi-absorbance fluorescence. 0.89% of 290,000 active. inhibition, % at 5.6 µM;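 active = inhibition above the mean of all tested compounds plus 3 SD, cutoff set per screening run, cut at about 7.5% in these data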;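 note: red hydrolysis product quenches plate fluorescence so inhibitors raise well fluorescence; 0% = enzyme with DMSO and 100% = DMSO without enzyme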
PDI turbidity: inhibitors of human protein disulfide isomerase; P07237; PDI insulin aggregation turbidity, A650, 90 min; inhibition, % at 10 µM; 0.052% of 350,000 active;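 active = mean inhibition across replicates of 30% or more, whatever share of single replicates reach that level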
PglD DTNB: blocks C. jejuni PglD acetyltransferase activity; inhibition, % at 12.5 µM; AID 602405; 0.098% of 360,000 active; purified PglD enzyme, DTNB colorimetric CoA detection; in the data active = inhibition above about 16%, passing the limit was not always enough
IMP-1 inh-2: selectivity counter-screen for VIM-2 inhibitors: IMP-1 metallo-beta-lactamase inhibitors | 1,300 tested, under 10 active | purified IMP-1, nitrocefin hydrolysis, epi-absorbance fluorescence | AID 1856 | inhibition, % at 5.6 µM | shares compounds with VIM-2 inh; call rule not given here;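 note: 0% = enzyme with vehicle and 100% = vehicle without enzyme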
VIM-2 FRET inh: counter-screen for VIM-2 inhibitors: epi-absorbance artifacts via FRET; purified VIM-2, CCF2 FRET substrate hydrolysis; 23% of 1,300 active; shares compounds with VIM-2 inh; inhibition, % at 5.6 µM;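 active = inhibition above the mean of all tested compounds plus 3 SD, cut at about 19% in these data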;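 note: 0% = VIM-2 plus DMSO and 100% = no enzyme wells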
TEM-1 counter: selectivity counter-screen for VIM-2 inhibitors: E. coli TEM-1 inhibitors; AID 1866; Purified TEM-1, nitrocefin hydrolysis, epi-absorbance fluorescence; inhibition, % at 5.6 µM; 3% of 1,300 active; shares compounds with VIM-2 inh;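 active = inhibition above that campaign's mean inhibition plus 3 SD, cut at about 0.46% in these data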;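 note: 0% = TEM-1 with DMSO and 100% = TEM-1 with 100 µM potassium clavulanate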
Target sequence (P62593 whole entry, looked up): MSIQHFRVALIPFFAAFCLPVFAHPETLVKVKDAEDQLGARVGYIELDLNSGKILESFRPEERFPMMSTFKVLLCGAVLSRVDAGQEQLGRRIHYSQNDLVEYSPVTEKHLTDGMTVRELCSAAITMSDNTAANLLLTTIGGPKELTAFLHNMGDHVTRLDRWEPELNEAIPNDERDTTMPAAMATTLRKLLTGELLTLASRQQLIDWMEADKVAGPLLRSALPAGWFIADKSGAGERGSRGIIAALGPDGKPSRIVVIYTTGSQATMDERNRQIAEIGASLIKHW
VIM-2 confirm 2: confirmation of P. aeruginosa VIM-2 metallo-beta-lactamase inhibitors. shares compounds with VIM-2 inh. purified VIM-2, nitrocefin hydrolysis, epi-absorbance. 96% of 1,300 active. AID 2187. inhibition, % at 5.6 µM;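 active = inhibition of the VIM-2 beta-lactamase enzyme above about 11% from the earlier first-round screen, limit read from the data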;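 note: 0% = VIM-2 with DMSO and 100% = buffer wells without enzyme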
Starred values were filed as active, the others as inactive; x = not tested or not shown.

SMILES	PvdQ inh	IMP-1 inh-1	ERp5 block	VIM-2 inh	PDI turbidity	PglD DTNB	IMP-1 inh-2	VIM-2 FRET inh	TEM-1 counter	VIM-2 confirm 2
COc1cc(C(c2c(C(=O)O)[nH]c3ccccc23)c2c(C(=O)O)[nH]c3ccccc23)ccc1OCc1ccccc1	-14	-1	0	0	-5	1	x	x	x	x
CC(C)N1CCc2c(sc(NC(=O)c3cc(-c4cccs4)nc4ccccc34)c2C(N)=O)C1	-9	-2	x	20*	x	1	-2	13	-4	46*
O=C(COc1cccc(Cl)c1)N/N=C\c1cc2ccccc2nc1Cl	-11	-2	x	-3	6	5	x	x	x	x
CCCCn1c2ccccc2c2nnc(SCCN3CCCCC3)nc21	5	-3	2	13*	3	1	-3	-6	-7	19*
O=C(COc1ccc2c(c1)oc(=O)c1ccccc12)NCCCN1CCOCC1	-19	-2	6	20*	4	0	-3	3	-8	33*
NNC(=S)Nc1cccc(-c2n[nH]c(=S)o2)c1	1	-2	4	15*	-4	-1	-4	18*	-9	9.2*
COc1ccc(/C=C2/SC(c3ccc(C)cc3)=NC2=O)cc1OC	7	0	x	15*	-3	x	9.4*	-2	20*	14*
COc1cnc(-c2ccccn2)nc1Oc1ccc(F)cc1F	-10	-5	12	18*	-2	x	-5	-30	-4	29*
CCN1CCN(CC(O)COc2ccc3c(C)cc(=O)oc3c2)CC1 (stereo unspecified)	-5	0	-3	15*	2	x	-4	1	-7	23*
Cc1cccc(/C=C2/Sc3ccc(C(=O)NCCCN4CCOCC4)cc3NC2=O)c1	-10	-3	-9	18*	8	4	-2	23*	-7	12*
CCCCc1n[nH]c(=S)n1Cc1ccc(Cl)cc1	-3	-3	-7	15*	-1	x	-3	25*	-6	18*
CCOC(=O)c1cnc2ccc(C(=O)OC)cc2c1NCCCN1CCOCC1	12	1	3	70*	-3	-3	-4	-3	-6	82*
COc1cc(/C=C2\CCCc3c2nc2ccccc2c3C(=O)O)cc(Br)c1O	-8	-2	-10	2	-1	-1	x	x	x	x
Cc1c(C)c2c(OCC(=O)N3CCC[C@H]3C(=O)O)cc3c(c2oc1=O)CCC(C)(C)O3	-15	-3	-1	70*	x	6	-4	85*	-6	72*
Cc1cc(OCC(=O)NCc2ccncc2)c2c(C)c(C)c(=O)oc2c1	-8	0	1	44*	1	0	-3	0	-9	55*
CC(=O)Nc1ccc2c(CSc3nnc(N)s3)cc(=O)oc2c1	18	2	-3	21*	2	x	-4	10	-7	5
Cc1onc(-c2ccccc2)c1C(=O)N/N=C/c1ccco1	-13	-5	4	34*	4	x	-4	3	-5	2
O=C1c2cccc(OCc3ccc(F)cc3)c2CCN1Cc1ccccc1	-11	6.1*	x	-2	15	-5	x	x	x	x
COc1ccc2c3c(n(C)c2c1)[C@H](CO)N(C(=O)Nc1ccc(F)cc1)CC31CN(CC2CCOCC2)C1	x	x	-3	x	x	x	x	x	x	x
COC(=O)c1sc2nc(-c3ccco3)ccc2c1N	-9	0	x	1	18	-11	x	x	x	x
COc1ccc(NC(=O)N[C@@H]2CC[C@@H](CC(=O)NC3CCC3)O[C@H]2CO)cc1	x	x	1	x	x	6	x	x	x	x
C[C@H](CO)N1C[C@H](C)[C@@H](CN(C)Cc2ccc(-c3ccccc3)cc2)OCc2ccccc2-c2c(n(C)c3ccccc23)C1=O	x	x	1	x	x	x	x	x	x	x
CC(C)NC(=O)c1cccc2c1-c1ccccc1C2=O	-7	-4	-2	-1	12	8	x	x	x	x
CCC(=O)N1CC2(C1)[C@@H](c1ccc(-c3ccc(C)cc3)cc1)[C@@H](CO)N2S(C)(=O)=O	x	x	1	x	x	x	x	x	x	x
C[C@H]1CCCCO[C@H](CN(C)Cc2ccc(C(=O)O)cc2)[C@@H](C)CN([C@@H](C)CO)C(=O)c2cc(NS(=O)(=O)c3ccc(F)cc3)ccc2O1	x	x	-1	x	x	-2	x	x	x	x
SMILES	PvdQ inh	IMP-1 inh-1	ERp5 block	VIM-2 inh	PDI turbidity	PglD DTNB	IMP-1 inh-2	VIM-2 FRET inh	TEM-1 counter	VIM-2 confirm 2
NNC(=O)c1ccccc1OCc1ccccc1	-6	-4	7	-1	1	5	x	x	x	x
CCN(CC)CCSc1nnc2c3cc(C)ccc3n(Cc3ccccc3)c2n1	x	-2	-3	23*	9	11	-3	4	-7	43*
CSc1nnc(-c2ccccc2)n1N	10	-1	x	-1	-8	5	x	x	x	x
Clc1ccc(Sc2ccc(/C=N/n3cnnc3)o2)cc1	11	-2	x	-4	4	-14	x	x	x	x
O=c1c(-c2n[nH]c(=S)n2-c2ccccc2)cccn1Cc1cccc(Cl)c1	0	-4	0	25*	3	x	-3	48*	-9	31*
CNC[C@@H]1Oc2ccc(NS(=O)(=O)c3c(C)noc3C)cc2C(=O)N([C@H](C)CO)C[C@H]1C	x	x	-3	x	x	-2	x	x	x	x
Cc1sc2ncnc(NCCc3ccc(S(N)(=O)=O)cc3)c2c1C	8	-6	5	19*	-4	4	-3	-5	-7	16*
Cc1cc(=O)oc2cc(OCC(=O)NCc3ccncc3)ccc12	7	-3	-4	2	-4	4	x	x	x	x
O=C(C[C@@H]1CC[C@@H]2[C@H](COC[C@H](O)CN2Cc2nccs2)O1)NCc1ccc(F)cc1	x	x	-1	x	x	-3	x	x	x	x
COc1ccc(S(=O)(=O)Nc2ccc3c(c2)C(=O)N([C@H](C)CO)C[C@H](C)[C@H](CN(C)S(=O)(=O)c2ccc(C)cc2)OCCCC[C@@H](C)O3)cc1	x	x	-9	x	x	-10	x	x	x	x
COc1ccc(-c2cc(C(F)(F)F)n3nc(C(=O)N4CCN5CCCC5C4)cc3n2)cc1OC (stereo unspecified)	-3	-1	2	26*	15	-8	-3	0	-6	40*

Source: PubChem BioAssay
